Reference: ChEMBL document CHEMBL3774372, “Design, physico-chemical properties and biological evaluation of some new N-[(phenoxy)alkyl]- and N-{2-[2-(phenoxy)ethoxy]ethyl}aminoalkanols as anticonvulsant agents” (Bioorg Med Chem, 2016)
Calls of active or inactive are those of the source.

Tests used:
Mus musculus [1] = test: Anticonvulsant activity in mouse assessed as protection against maximal electric shock-induced seizures at 30 mg/kg, ip measured after 0.5 hrs; format: functional, organism-based
In short: (§1)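 Mice dosed ip with suspension in 0.5% methylcellulose; maximal electroshock applied at the listed time after dosing. Protection = abolition of hindlimb tonic extension component of seizure; reported as animals protected/animals tested.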

Vibrio harveyi [2] = test: Mutagenicity in Vibrio harveyi BB7 assessed as number of colonies after 48 hrs (reference value: 13 to 14 no_unit); format: ADME, organism-based; conditions: in vivo
In short: (§2)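 Vibrio harveyi mutagenicity test: test compound was added to exponentially growing cultures (A600 = 0.1, 30 °C) and grown to OD600 0.3–0.4. Then 5 × 10^6 cells were plated on BOSS agar with neomycin (final 100 µg/mL) and incubated 48 h at 30 °C. Neomycin-resistant colonies were counted. Triplicate; controls were water, DMSO and NQNO 40 ng/mL.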

Mus musculus [3] = test: Anticonvulsant activity in mouse assessed as protection against maximal electric shock-induced seizures at 3 mg/kg, ip measured after 0.5 hrs; format: functional, organism-based; in short: as §1
Vibrio harveyi [4] = test: Antimutagenic activity against Vibrio harveyi BB7 assessed as inhibition of NQNO-induced mutagenicity after 48 hrs; format: functional
In short: (§3)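 V. harveyi cultures grown exponentially to A600 0.1 at 30 °C, exposed to test compound for 15 min, then to NQNO, and grown on to A600 0.3–0.4. 5 × 10⁶ cells plated on BOSS agar with neomycin (100, final). Neomycin-resistant colonies counted after 48 h at 30 °C. Result given as % inhibition of NQNO mutagenicity; three independent repeats.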

Mus musculus [5] = test: Neurotoxicity in mouse at 300 mg/kg, ip after 0.5 hrs by rotarod test; format: toxicity, organism-based; conditions: in vivo
In short: (§4)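 Mice were dosed ip with compound suspended in 0.5% methylcellulose. Rotarod: a 1 in. knurled rod turning at 6 rpm. Neurotoxicity was scored as failure to stay on the rod for at least 1 min in each of three trials. Results are given as the number of animals affected out of the number tested.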

Mus musculus [6] = test: Anticonvulsant activity in mouse assessed as protection against subcutaneous pentylenetetrazol-induced seizures at 30 mg/kg, ip measured after 4 hrs; format: functional, organism-based
In short: (§5)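 Mice dosed ip as 0.5% methylcellulose suspension; pentylenetetrazole 85 mg/kg in 0.9% NaCl injected subcutaneously into posterior midline, animals watched at least 30 min. Protection = no threshold seizure (single clonic spasm episode lasting ≥5 s); scored protected/tested.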

Mus musculus [7] = test: Anticonvulsant activity in mouse assessed as protection against subcutaneous pentylenetetrazol-induced seizures at 30 mg/kg, ip measured after 0.5 hrs; format: functional, organism-based; in short: as §5
Mus musculus [8] = test: Neurotoxicity in mouse at 100 mg/kg, ip after 4 hrs by rotarod test; format: toxicity, organism-based; conditions: in vivo; in short: as §4
Mus musculus [9] = test: Neurotoxicity in mouse at 10 mg/kg, ip after 4 hrs by rotarod test; format: toxicity, organism-based; conditions: in vivo
Mus musculus [10] = test: Anticonvulsant activity in mouse assessed as protection against maximal electric shock-induced seizures at 10 mg/kg, ip measured after 0.5 hrs; format: functional, organism-based; in short: as §1
Vibrio harveyi [11] = test: Antimutagenic activity against Vibrio harveyi BB7X assessed as inhibition of NQNO-induced mutagenicity after 48 hrs; format: functional; in short: as §3
Mus musculus [12] = test: Anticonvulsant activity in mouse assessed as protection against maximal electric shock-induced seizures at 10 mg/kg, ip measured after 4 hrs; format: functional, organism-based; in short: as §1
Mus musculus [13] = test: Anticonvulsant activity in mouse assessed as protection against maximal electric shock-induced seizures at 100 mg/kg, ip measured after 4 hrs; format: functional, organism-based; in short: as §1
Vibrio harveyi [14] = test: Antimutagenic activity against Vibrio harveyi BB7M assessed as inhibition of NQNO-induced mutagenicity after 48 hrs; format: functional; in short: as §3
Mus musculus [15] = test: Anticonvulsant activity in mouse assessed as protection against maximal electric shock-induced seizures at 3 mg/kg, ip measured after 4 hrs; format: functional, organism-based; in short: as §1
Mus musculus [16] = test: Neurotoxicity in mouse at 10 mg/kg, ip after 0.5 hrs by rotarod test; format: toxicity, organism-based; conditions: in vivo; in short: as §4
Vibrio harveyi [17] = test: Mutagenicity in Vibrio harveyi BB7M assessed as number of colonies after 48 hrs (reference value: 13 to 14 no_unit); format: ADME, organism-based; conditions: in vivo; in short: as §2
Mus musculus [18] = test: Neurotoxicity in mouse at 30 mg/kg, ip after 0.5 hrs by rotarod test; format: toxicity, organism-based; conditions: in vivo; in short: as §4
Vibrio harveyi [19] = test: Antimutagenic activity against Vibrio harveyi BB7XM assessed as inhibition of NQNO-induced mutagenicity after 48 hrs; format: functional; in short: as §3
Vibrio harveyi [20] = test: Mutagenicity in Vibrio harveyi BB7XM assessed as number of colonies after 48 hrs (reference value: 14 no_unit); format: ADME, organism-based; conditions: in vivo; in short: as §2
Mus musculus [21] = test: Neurotoxicity in mouse at 30 mg/kg, ip after 4 hrs by rotarod test; format: toxicity, organism-based; conditions: in vivo; in short: as §4
Vibrio harveyi [22] = test: Mutagenicity in Vibrio harveyi BB7X assessed as number of colonies after 48 hrs (reference value: 15 to 16 no_unit); format: ADME, organism-based; conditions: in vivo; in short: as §2
Mus musculus [23] = test: Neurotoxicity in mouse at 3 mg/kg, ip after 0.5 hrs by rotarod test; format: toxicity, organism-based; conditions: in vivo; in short: as §4
Mus musculus [24] = test: Anticonvulsant activity in mouse assessed as protection against maximal electric shock-induced seizures at 30 mg/kg, ip measured after 4 hrs; format: functional, organism-based; in short: as §1
Mus musculus [25] = test: Neurotoxicity in mouse at 3 mg/kg, ip after 4 hrs by rotarod test; format: toxicity, organism-based; conditions: in vivo

**Q.** For `CC[C@H](CO)NCCOCCOc1c(C)cccc1C`, which Activity (Mus musculus [1]) is on record?
**A.** Its Activity is “Active”.

**Q.** And the Activity (Vibrio harveyi [2])?
**A.** Its Activity is 20.

**Q.** What about the Activity (Mus musculus [3]) of the same molecule?
**A.** The Activity was “inactive”.

**Q.** And the “inhibition (INH)” value (Vibrio harveyi [4])?
**A.** Its value is 81%.

**Q.** What about the Activity (Mus musculus [5]) of the same molecule?
**A.** Its Activity is “Toxic”.

**Q.** What about the Activity (Mus musculus [6]) of the same molecule?
**A.** Its Activity is “inactive”.

**Q.** And the Activity (Mus musculus [7])?
**A.** Its Activity is “inactive”.

**Q.** And the Activity (Mus musculus [8])?
**A.** Its Activity is “Non-toxic”.

**Q.** And the Activity (Mus musculus [9])?
**A.** Its Activity is “Non-toxic”.

**Q.** And the Activity (Mus musculus [10])?
**A.** Its Activity is “inactive”.

**Q.** And the “inhibition (INH)” value (Vibrio harveyi [11])?
**A.** The value was 56%.

**Q.** And the Activity (Mus musculus [12])?
**A.** Its Activity is “inactive”.

**Q.** What about the Activity (Mus musculus [13]) of the same molecule?
**A.** The Activity was “inactive”.

**Q.** What about the “inhibition (INH)” value (Vibrio harveyi [14]) of the same molecule?
**A.** The value was 55%.

**Q.** What about the Activity (Mus musculus [15]) of the same molecule?
**A.** The Activity was “inactive”.

**Q.** What about the Activity (Mus musculus [16]) of the same molecule?
**A.** The Activity was “Non-toxic”.

**Q.** What about the Activity (Vibrio harveyi [17]) of the same molecule?
**A.** The Activity was 20.

**Q.** What about the Activity (Mus musculus [18]) of the same molecule?
**A.** The Activity was “Non-toxic”.

**Q.** And the “inhibition (INH)” value (Vibrio harveyi [19])?
**A.** Its value is 30%.

**Q.** And the Activity (Vibrio harveyi [20])?
**A.** Its Activity is 27.

**Q.** And the Activity (Mus musculus [21])?
**A.** Its Activity is “Non-toxic”.

**Q.** And the Activity (Vibrio harveyi [22])?
**A.** Its Activity is 26.

**Q.** And the Activity (Mus musculus [23])?
**A.** Its Activity is “Non-toxic”.

**Q.** What about the Activity (Mus musculus [24]) of the same molecule?
**A.** The Activity was “inactive”.

**Q.** What about the Activity (Mus musculus [25]) of the same molecule?
**A.** The Activity was “Non-toxic”.
